Experimental data collected from several papers.
Each line is one published result; the experiments were not run side by side.
Target: 3-phosphoinositide-dependent protein kinase 1 (PDPK1, Homo sapiens, UniProt O15530)
Sequence (O15530 1-556, as in one of the studies): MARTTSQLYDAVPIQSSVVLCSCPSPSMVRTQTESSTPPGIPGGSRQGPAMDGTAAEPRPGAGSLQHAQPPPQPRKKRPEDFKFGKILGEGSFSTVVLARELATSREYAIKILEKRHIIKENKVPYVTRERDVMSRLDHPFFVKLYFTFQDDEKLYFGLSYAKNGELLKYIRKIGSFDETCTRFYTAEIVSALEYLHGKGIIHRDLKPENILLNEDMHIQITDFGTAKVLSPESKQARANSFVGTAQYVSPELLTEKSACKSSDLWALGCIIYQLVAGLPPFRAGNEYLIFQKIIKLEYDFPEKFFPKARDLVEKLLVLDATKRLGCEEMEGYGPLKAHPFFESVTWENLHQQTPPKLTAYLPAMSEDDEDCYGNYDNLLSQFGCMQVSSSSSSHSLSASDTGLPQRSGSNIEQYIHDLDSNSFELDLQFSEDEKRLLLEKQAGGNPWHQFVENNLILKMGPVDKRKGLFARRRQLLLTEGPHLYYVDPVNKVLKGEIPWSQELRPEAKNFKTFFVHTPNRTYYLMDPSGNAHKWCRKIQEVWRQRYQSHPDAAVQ

CC(C)(C)c1nc(-c2cccc(NS(=O)(=O)c3c(F)cccc3F)c2F)c(-c2ccnc(N)n2)s1
remaining activity (enzyme activity; inhibitor; radiometric; 1 µM): 94%

CS(=O)(=O)CCNCc1ccc(-c2ccc3ncnc(Nc4ccc(OCc5cccc(F)c5)c(Cl)c4)c3c2)o1
remaining signal (cell-free assay; 0.5 µM): 86.4%

CCCOc1ccc(OC)c(F)c1C(=O)c1ccc(C(=O)N[C@@H]2CNC[C@H]2NC(=O)c2ccc3[nH]ncc3c2)cc1
remaining activity (enzyme activity; inhibitor; 10 µM): 102%

O=C(Nc1cnn(-c2csc(C(=O)NC3COC3)c2)c1)Nc1ccccc1Cl
remaining activity (enzyme activity; inhibitor; 5 µM): 101%

Cc1nc(N2CC[C@@H](O)C2)ncc1-c1cc(C(F)(F)F)cc2[nH]ncc12
remaining binding (binding; competition with immobilised ligand; 1 µM): 100%

Cc1cnc(NC2CCOCC2)nc1-n1cnc(C(=O)NC(CN)c2cc(F)cc(Cl)c2)c1 (centres unmarked)
remaining activity (enzyme activity; inhibitor; radiometric; 1 µM): 84%

CC(C)(C)c1nc2c3cc[nH]c(=O)c3c3cc(F)ccc3c2[nH]1
remaining signal (cell-free assay; 0.5 µM): 27%

c1ccc(N2CCN(Cc3nc4ccccc4[nH]3)CC2)nc1
remaining binding (binding; competition with immobilised ligand; 1 µM): 89%

C[S+]([O-])c1ccc(-c2nc(-c3ccncc3)c(-c3ccc(F)cc3)[nH]2)cc1 (centres unmarked)
remaining signal (cell-free assay; 0.5 µM): 96.3%

CNC(=O)Nc1ccc2c(c1)[C@@]1(CC2)OC(=O)N(CC(=O)N(Cc2ccc(F)cc2)[C@@H](C)C(F)(F)F)C1=O
remaining binding (cell-free assay; competition with immobilised ligand; 1 µM): 85%

CC(C)(C)C(=O)c1sc(NC2CCCCC2)nc1N
remaining activity (enzyme activity; inhibitor; 10 µM): 108%

O=C(O)c1cc(-c2ccc(C3CCNCC3)cc2)c2ccc(-c3ccc(C(F)(F)F)cc3)cc2c1
remaining binding (cell-free assay; competition with immobilised ligand; 1 µM): 100%

Cc1ccc(C(=O)NCc2ccsc2)cc1C#Cc1cn(C(C)C)c2ncnc(N)c12
activity vs control (enzyme activity; inhibitor; 1 µM): 98%

C#Cc1cccc(Nc2ncnc3cc(OCCOC)c(OCCOC)cc23)c1
remaining signal (cell-free assay; 0.5 µM): 83.8%

CS(=O)(=O)N1CCCC(NC(=O)[C@H](CCC2CCCCC2)NC(=O)c2ccc(CNc3ncnc4c3nnn4-c3ccccc3)cc2)C1 (some centres unmarked)
remaining binding (cell-free assay; competition with immobilised ligand; 0.1 µM): 99%

COc1cc(Nc2cnc(C#N)c(O[C@H](C)CN(C)C)n2)ncc1-c1cnn(C)c1
remaining activity (enzyme activity; inhibitor; radiometric; 10 µM): 76%

Oc1cccc(-c2nc(N3CCOCC3)c3oc4ncccc4c3n2)c1
remaining activity (enzyme activity; inhibitor; 10 µM): 107%
